Source: ChEMBL document CHEMBL1124883, “Monophosphoric acid diesters of 7 beta-hydroxycholesterol and of pyrimidine nucleosides as potential antitumor agents: synthesis and preliminary evaluation of antitumor activity” (1990)

Tests used:
[1] = The percentage of increase in life span was determined; format: functional, Mus musculus
Summary of the method: (§1)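 Krebs II ascitic carcinoma, 1 × 10^6 cells in 0.25 mL 0.9% NaCl from donor mice with 8-10-day tumors, implanted ip into female Swiss/OF1 mice (20-25 g, six per group). Drugs were given in saline, water or aqueous suspension, 0.2 mL ip daily, starting 24 or 96 h post-implant. Saline controls.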

[2] = Evaluated for median survival time against Kreb II murine sarcoma cells in female Swiss/OF1 mice after ip administration of 80 uM/kg per day; format: functional, Mus musculus; summary of the method: as §1
[3] = Evaluated for median survival time against Kreb II murine sarcoma cells in female Swiss/OF1 mice after ip administration of 80 umol/kg per day; format: functional, Mus musculus; summary of the method: as §1
[4] = Evaluated for median survival time against Kreb II murine sarcoma cells in female Swiss/OF1 mice after ip administration of 84 uM/kg per day; format: functional, Mus musculus; summary of the method: as §1
Mus musculus = organism: Mus musculus; assay: Complete recovery expressed as percent of animals surviving for more than 80 days was determined; format: functional; summary of the method: as §1

SMILES	ILS [1]	Median survival time [2]	Median survival time [3]	Median survival time [4]	CR (Mus musculus)
O=c1[nH]c(=O)n([C@@H]2O[C@H](CO)[C@@H](O)[C@H]2O)cc1F [5-FLUOROURIDINE]	93%	29 days	–	–	–
CC(C)CCCC(C)[C@H]1CCC2C3C(CC[C@@]21C)[C@@]1(C)CC[C@H](O)CC1=C[C@@H]3O (stereo in doubt; form 1)	40%	–	21 days	–	–
CC(C)CCCC(C)[C@H]1CC[C@H]2[C@@H]3[C@@H](O)C=C4C[C@@H](O)CC[C@]4(C)[C@H]3CC[C@]12C.O=c1ccn([C@@H]2O[C@H](CO)[C@@H](O)[C@H]2O)c(=O)[nH]1 (some centres undefined)	40%	–	21 days	–	–
CC(C)CCCC(C)[C@H]1CCC2C3C(CC[C@@]21C)[C@@]1(C)CC[C@H](O)CC1=C[C@@H]3O (stereo in doubt; form 2) [listing 1 of 2 here]	180%	–	–	42 days	–
CC(C)CCCC(C)[C@H]1CCC2C3C(CC[C@@]21C)[C@@]1(C)CC[C@H](O)CC1=C[C@@H]3O (stereo in doubt; form 2) [listing 2 of 2 here]	–	–	–	–	30%
